pIC50, pKi: −log10 of the molar value. Activity calls are given as the source filed them. The rule behind the calls is not given here.
Assays:
[1] = tested on: LNCaP; assay: Antiproliferative activity against human LNCAP cells assessed as decrease in cell viability at 10 uM after 48 hrs by MTT assay; assay type: functional
Summary of the method: (§1)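 LNCaP cells grown in RPMI1640 with 10% FBS at 37 °C, 5% CO2. Seeded at 2 × 10^4 cells/500 µl in 24-well plates the day before treatment, then exposed to 10 or 20 µM for 24 or 48 h. MTT was added for a further 1 h, cells lysed and A595 read. Viability given as % of DMSO-treated control. Mean of at least three independent experiments.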

[2] = tested on: LNCaP; assay: Induction of apoptosis in human LNCAP cells assessed as PARP cleavage at 20 uM after 24 hrs by Western blot analysis; assay type: functional, cell-based
Summary of the method: (§2)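 LNCaP cells treated 24 h at 10 or 20 µM, then lysed in RIPA buffer with protease inhibitors and protein measured by Bradford. Extracts (150 µg) run on 7.5% SDS-PAGE and tank-blotted to PVDF. Probed overnight at 4 °C with polyclonal rabbit anti-PARP (1:1000), detected with peroxidase anti-rabbit and chemiluminescence. Full-length and 85 kDa fragment scored.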

[3] = tested on: LNCaP; assay: Antiproliferative activity against human LNCAP cells assessed as decrease in cell viability at 20 uM after 48 hrs by MTT assay; assay type: functional; summary of the method: as §1
[4] = tested on: LNCaP; assay: Induction of apoptosis in human LNCAP cells assessed as PARP cleavage at 10 uM after 24 hrs by Western blot analysis; assay type: functional, cell-based; summary of the method: as §2
[5] = tested on: LNCaP; assay: Antiproliferative activity against human LNCAP cells after 24 to 48 hrs by MTT assay; assay type: functional; settings: read-out: LD50 (the source's name)
Summary of the method: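 LNCaP cells were grown in RPMI1640 with 10% FBS at 37 °C under 5% CO2, and 2 × 10^4 cells/well were seeded the day before treatment. Cells were exposed to 10 or 20 compound for 24 and 48 h. MTT (5 mg/ml) was then added for 1 h, cells were lysed, and A595 was read. Viable cells were expressed as % of DMSO-treated control, mean of ≥3 independent experiments.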

[6] = Inhibition of CK2
[7] = tested on: LNCaP; assay: Antiproliferative activity against human LNCAP cells after 24 by MTT assay; assay type: functional; settings: read-out: LD50 (the source's name)
Summary of the method: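 LNCaP cells were grown in RPMI1640 with 10% FBS at 37 °C under 5% CO2, and 2 × 10^4 cells/well were seeded the day before. Cells were treated with 3–10 µM for 24 h. MTT (5 mg/ml) was then added for 1 h, cells were lysed, and absorbance was read at 595 nm. Viability was expressed as % of DMSO control. LD50 was calculated by curve fitting, mean of ≥3 independent experiments.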

[8] = Inhibition of rat liver CK2 using RRRADDSDDDDD as substrate
[9] = tested on: LNCaP; assay: Induction of apoptosis in human LNCAP cells assessed as PARP cleavage after 24 hrs by Western blot analysis; assay type: functional, cell-based; summary of the method: as §2
[10] = tested on: LNCaP; assay: Antiproliferative activity against human LNCAP cells assessed as decrease in cell viability at 10 to 20 uM after 24 to 48 hrs by MTT assay; assay type: functional, cell-based; summary of the method: as §1

SMILES | Activity [2] | Activity [4] | CC50 [5] [µM] | CC50 [7] [µM] | also measured
NCCCCNc1nc2c(Br)c(Br)c(Br)c(Br)c2[nH]1 | inactive | inactive | < 10 |  | Activity [1]: 20%; Activity [3]: 20%
CN(C)c1nc2c(Br)c(Br)c(Br)c(Br)c2[nH]1 |  |  |  |  | pKi [6]: 7.40
CN(C)CCNc1nc2c(I)c(I)c(I)c(I)c2[nH]1 | Active |  | < 10 | 7.37 | 
Cn1c(NCCN)nc2c(Br)c(Br)c(Br)c(Br)c21 | inactive | inactive | < 10 |  | 
CN(C)CCNc1nc2c(Br)c(Br)c(Br)c(Br)c2[nH]1 | Active |  | < 10 | 9.37 | pKi [8]: 6.80
Ic1c(I)c(I)c2[nH]cnc2c1I | Active |  |  |  | Activity [1]: 20%; Activity [3]: 20%
Cn1c(NCCN)nc2c(I)c(I)c(I)c(I)c21 | inactive | inactive | < 10 | 4.75 | 
NCCCNc1nc2c(Br)c(Br)c(Br)c(Br)c2[nH]1 | Active |  | < 10 |  | 
Brc1c(Br)c(Br)c2[nH]cnc2c1Br | Active |  |  |  | Activity [1]: 20%; Activity [3]: 20%
NCCNc1nc2c(I)c(I)c(I)c(I)c2[nH]1 | Active |  | < 10 |  | 
NCCNc1nc2c(Br)c(Br)c(Br)c(Br)c2[nH]1 | Active | Active | < 10 | 7.22 | Activity [9]: Dose-dependent effect
O=C(O)CCCSc1nc2c(Br)c(Br)c(Br)c(Br)c2[nH]1 |  | inactive |  |  | Activity [10]: inactive; pIC50 [6]: 6.57
CN(C)c1nc2c(Br)c(Br)c(Br)c(Br)c2n1CC(=O)O |  | inactive |  |  | pKi [8]: 6.60; Activity [10]: inactive; pIC50 [6]: 6.57

From ChEMBL document CHEMBL2157902, “Modified tetrahalogenated benzimidazoles with CK2 inhibitory activity are active against human prostate cancer cells LNCaP in vitro” (Bioorg Med Chem, 2012)
